Measurements pooled from the literature.
Each line is one published result; the experiments were not run side by side.
Sample: plasma

CC[C@H](C)CCCCC(=O)N[C@@H](CCN)C(=O)N[C@H](C(=O)N[C@@H](CCN)C(=O)N[C@H]1CCNC(=O)[C@H]([C@@H](C)O)NC(=O)[C@H](CCN)NC(=O)[C@H](CCN)NC(=O)[C@H](CC(C)C)NC(=O)[C@@H](Cc2ccccc2)NC(=O)[C@H](CCN)NC1=O)[C@@H](C)O  half-life (human; intravenous; 0.75 mg/kg; single dose, infusion): 5.44 h
NC(=S)NN=Cc1ncccc1N  half-life (human; oral; 150 mg): 1.5 h
CC(C)n1c(Nc2cccnc2)nc2cnc(Nc3ccc(N4CCN(C)CC4)cc3)nc21  half-life (male human; oral; 150 mg; single dose): 36 h
Cc1ccc(C(=O)Nc2ccc(CN3CCN(C)CC3)c(C(F)(F)F)c2)cc1C#Cc1cnc2[nH]ncc2c1  half-life (human; oral; 40 mg; single dose, healthy volunteers): 26.1 h
COc1ccc([C@@H](O)c2cc(-c3ncnc4cc(N5CCOCC5)ccc34)c(F)cc2Cl)nn1  half-life (human; oral; 200 mg; single dose, patients): 3.94 h
Cn1cc(Nc2nc(N)nc(-c3cccc(-n4ccc5cc(C6CC6)cc(F)c5c4=O)c3CO)n2)cn1  half-life (human; oral; 300 mg; single dose, fasted, suspension): 9 h
Cc1ccc(NC(=O)c2ccc(CN3CCN(C)CC3)cc2)cc1Nc1nccc(-c2cncc(-c3oncc3C)c2)n1  half-life (human; oral; 200 mg/day; multiple doses, steady state, healthy volunteers): 23.3 h
NS(=O)(=O)OC[C@@H]1C[C@@H](n2ccc3c(N[C@H]4CCc5ccccc54)ncnc32)C[C@@H]1O  half-life (human; intravenous; 20 mg/m²; patients): 5.1 h
CNC(=O)n1ccc2cc(Oc3ccnc(NC(=O)c4ccc(C5CCN(CCO)CC5)cc4)c3)c(OCCOC)cc21  half-life (human; oral; 35 mg; single dose, fed, healthy volunteers): 28.3 h
